Test results as given in ChEMBL document CHEMBL1914440, “Discovery of potent, selective, and orally bioavailable alkynylphenoxyacetic acid CRTH2 (DP2) receptor antagonists for the treatment of allergic inflammatory diseases” (J Med Chem, 2011).
Active and inactive are the calls of the source. No cut-off for these calls is given here.

Key:
Mus musculus [1] = assay: Antiinflammatory activity in BALB/c mouse model assessed as inhibition of ovalbumin-induced eosinophil accumulation in bronchoalveolar lavage fluid at 1 mg/kg, ip administered 1 hr prior to and 7 hrs after ovalbumin challenge for 3 days measured 8 hrs after final dose by cell counting; type: functional; conditions: Lung, route intraperitoneal
How it was run: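 BALB/c mice were immunised with ovalbumin ip on days 0 and 7, then challenged with aerosolised ovalbumin for 30 min on days 15, 16 and 17. Bronchoalveolar lavage was done 8 h after the last challenge. Total cells were counted by haemocytometer, and eosinophils by differential count on DiffQuik-stained cytospins. Results are given as % inhibition, mean ± SEM.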

Mus musculus [2] = assay: Antiinflammatory activity in BALB/c mouse contact hypersensitivity model assessed as inhibition of FITC-mediated ear swelling at 5 mg/kg, ip administered 1 hr prior to and 7 hrs after the FITC-challenge measured 24 hrs after final dose

SMILES: C[C@@H]1C[C@H]2[C@@H]3CCC4=CC(=O)C=C[C@]4(C)[C@@]3(F)[C@@H](O)C[C@]2(C)[C@@]1(O)C(=O)CO [DEXAMETHASONE]
- inhibition in vivo at 1 mg/kg (Mus musculus [1]): 90%
- inhibition (Mus musculus [2]): Active
